ChEMBL document CHEMBL1649281, “Detection of the novel extended-spectrum beta-lactamase OXA-161 from a plasmid-located integron in Pseudomonas aeruginosa clinical isolates from Spain” (2009)
≈ marks a conversion by molar mass, not a printed value.

Key:
Assay type in all cases: functional
Pseudomonas aeruginosa [1] = assay: Antibacterial activity against Pseudomonas aeruginosa PAO1 harboring Pseudomonas aeruginosa plasmid DNA isolated from wound infection of patient by Etest
Pseudomonas aeruginosa [2] = assay: Antibacterial activity against Pseudomonas aeruginosa isolated from wound infection of patient by Etest
Pseudomonas aeruginosa [3] = assay: Antibacterial activity against Pseudomonas aeruginosa isolated from lung biopsy specimen of patient by Etest
Pseudomonas aeruginosa [4] = assay: Antibacterial activity against Pseudomonas aeruginosa PAO1 by Etest
Pseudomonas aeruginosa [5] = assay: Antibacterial activity against Pseudomonas aeruginosa PAO1 harboring Pseudomonas aeruginosa plasmid DNA lung biopsy specimen of patient by Etest
Pseudomonas aeruginosa [6] = assay: Antibacterial activity against Pseudomonas aeruginosa PAO1 by CLSI broth microdilution method
Outline: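 MIC by standard CLSI broth microdilution, tested with carbenicillin, ceftazidime, and ceftazidime plus clavulanate at 4 μg/ml. P. aeruginosa PAO1 was the recipient strain, with transformants produced by electroporation and selected on LB agar with 20 μg/ml ceftazidime.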

Pseudomonas aeruginosa [7] = assay: Antibacterial activity against Pseudomonas aeruginosa isolated from lung biopsy specimen of patient by CLSI broth microdilution method
Outline: (§1)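 CLSI standard broth microdilution MICs were determined for carbenicillin, ceftazidime, and ceftazidime plus clavulanate held at a fixed 4 μg/ml.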

Pseudomonas aeruginosa [8] = assay: Antibacterial activity against Pseudomonas aeruginosa PAO1 harboring cloned pUCPOXA-2 by CLSI broth microdilution method; outline: as §1
Pseudomonas aeruginosa [9] = assay: Antibacterial activity against Pseudomonas aeruginosa isolated from wound infection of patient by CLSI broth microdilution method; outline: as §1
Pseudomonas aeruginosa [10] = assay: Antibacterial activity against Pseudomonas aeruginosa PAO1 harboring Pseudomonas aeruginosa plasmid DNA isolated from wound infection of patient by CLSI broth microdilution method
Outline: (§2)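 Plasmid DNA from the clinical isolate was electroporated into PAO1, and transformants were selected on LB agar with 20 μg/ml ceftazidime. Transformants were confirmed by double-disk synergy test and PCR. CLSI broth microdilution MICs were determined for carbenicillin, ceftazidime, and ceftazidime plus fixed 4 μg/ml clavulanate.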

Pseudomonas aeruginosa [11] = assay: Antibacterial activity against Pseudomonas aeruginosa PAO1 harboring Pseudomonas aeruginosa plasmid DNA lung biopsy specimen of patient by CLSI broth microdilution method; outline: as §2
Pseudomonas aeruginosa [12] = assay: Antibacterial activity against Pseudomonas aeruginosa PAO1 harboring cloned pUCPOXA-161 by CLSI broth microdilution method; outline: as §1
Pseudomonas aeruginosa [13] = assay: Antibacterial activity against Pseudomonas aeruginosa PAO1 harboring cloned pUCPOXA-2 by Etest
Pseudomonas aeruginosa [14] = assay: Antibacterial activity against Pseudomonas aeruginosa PAO1 harboring cloned pUCPOXA-161 by Etest

COLISTIN
MIC (Pseudomonas aeruginosa [1]): 2 µg/mL
MIC (Pseudomonas aeruginosa [2]): 2 µg/mL
MIC (Pseudomonas aeruginosa [3]): 2 µg/mL
MIC (Pseudomonas aeruginosa [4]): 2 µg/mL
MIC (Pseudomonas aeruginosa [5]): 2 µg/mL

NCC[C@H](O)C(=O)N[C@@H]1C[C@H](N)[C@@H](O[C@H]2O[C@H](CN)[C@@H](O)[C@H](O)[C@H]2O)[C@H](O)[C@H]1O[C@H]1O[C@H](CO)[C@@H](O)[C@H](N)[C@H]1O [AMIKACIN]
MIC (Pseudomonas aeruginosa [1]): 12 µg/mL (≈ 20.5 µM)
MIC (Pseudomonas aeruginosa [2]): 32 µg/mL (≈ 54.6 µM)
MIC (Pseudomonas aeruginosa [3]): 64 µg/mL (≈ 109 µM)
MIC (Pseudomonas aeruginosa [4]): 3 µg/mL (≈ 5.12 µM)
MIC (Pseudomonas aeruginosa [5]): 12 µg/mL (≈ 20.5 µM)

GENTAMICIN
MIC (Pseudomonas aeruginosa [1]): 12 µg/mL
MIC (Pseudomonas aeruginosa [2]): 32 µg/mL
MIC (Pseudomonas aeruginosa [3]): 64 µg/mL
MIC (Pseudomonas aeruginosa [4]): 2 µg/mL
MIC (Pseudomonas aeruginosa [5]): 8 µg/mL

CC(C)(O/N=C(\C(=O)N[C@@H]1C(=O)N2C(C(=O)[O-])=C(C[n+]3ccccc3)CS[C@H]12)c1csc(N)n1)C(=O)O [CEFTAZIDIME]
MIC (Pseudomonas aeruginosa [6]): 2 µg/mL (≈ 3.66 µM)
MIC (Pseudomonas aeruginosa [7]): > 256 µg/mL
MIC (Pseudomonas aeruginosa [8]): 8 µg/mL (≈ 14.6 µM)
MIC (Pseudomonas aeruginosa [9]): > 256 µg/mL
MIC (Pseudomonas aeruginosa [10]): 128 µg/mL (≈ 234 µM)
MIC (Pseudomonas aeruginosa [11]): 128 µg/mL (≈ 234 µM)
MIC (Pseudomonas aeruginosa [12]): 64 µg/mL (≈ 117 µM)

C[C@@H](O)[C@H]1C(=O)N2C(C(=O)O)=C(SCCNC=N)C[C@H]12 [IMIPENEM ANHYDROUS]
MIC (Pseudomonas aeruginosa [1]): 1 µg/mL (≈ 3.34 µM)
MIC (Pseudomonas aeruginosa [2]): 16 µg/mL (≈ 53.4 µM)
MIC (Pseudomonas aeruginosa [13]): 1.5 µg/mL (≈ 5.01 µM)
MIC (Pseudomonas aeruginosa [3]): 32 µg/mL (≈ 107 µM)
MIC (Pseudomonas aeruginosa [4]): 1.5 µg/mL (≈ 5.01 µM)
MIC (Pseudomonas aeruginosa [5]): 1 µg/mL (≈ 3.34 µM)
MIC (Pseudomonas aeruginosa [14]): 1.5 µg/mL (≈ 5.01 µM)

CCN1CCN(C(=O)N[C@@H](C(=O)N[C@@H]2C(=O)N3[C@@H]2SC(C)(C)[C@@H]3C(=O)O)c2ccccc2)C(=O)C1=O [PIPERACILLIN]
MIC (Pseudomonas aeruginosa [1]): 16 µg/mL (≈ 30.9 µM)
MIC (Pseudomonas aeruginosa [2]): 24 µg/mL (≈ 46.4 µM)
MIC (Pseudomonas aeruginosa [13]): 48 µg/mL (≈ 92.7 µM)
MIC (Pseudomonas aeruginosa [3]): 24 µg/mL (≈ 46.4 µM)
MIC (Pseudomonas aeruginosa [4]): 2 µg/mL (≈ 3.86 µM)
MIC (Pseudomonas aeruginosa [5]): 32 µg/mL (≈ 61.8 µM)
MIC (Pseudomonas aeruginosa [14]): 24 µg/mL (≈ 46.4 µM)

CO/N=C(\C(=O)N[C@@H]1C(=O)N2C(C(=O)[O-])=C(C[N+]3(C)CCCC3)CS[C@H]12)c1csc(N)n1
MIC (Pseudomonas aeruginosa [1]): 8 µg/mL (≈ 16.6 µM)
MIC (Pseudomonas aeruginosa [2]): 16 µg/mL (≈ 33.3 µM)
MIC (Pseudomonas aeruginosa [3]): 12 µg/mL (≈ 25 µM)
MIC (Pseudomonas aeruginosa [4]): 1 µg/mL (≈ 2.08 µM)
MIC (Pseudomonas aeruginosa [5]): 8 µg/mL (≈ 16.6 µM)

NC[C@H]1O[C@H](O[C@H]2[C@H](O)[C@@H](O[C@H]3O[C@H](CO)[C@@H](O)[C@H](N)[C@H]3O)[C@H](N)C[C@@H]2N)[C@H](N)C[C@@H]1O [TOBRAMYCIN]
MIC (Pseudomonas aeruginosa [1]): 12 µg/mL (≈ 25.7 µM)
MIC (Pseudomonas aeruginosa [2]): 48 µg/mL (≈ 103 µM)
MIC (Pseudomonas aeruginosa [3]): 64 µg/mL (≈ 137 µM)
MIC (Pseudomonas aeruginosa [4]): 1 µg/mL (≈ 2.14 µM)
MIC (Pseudomonas aeruginosa [5]): 12 µg/mL (≈ 25.7 µM)

C[C@@H](O)[C@H]1C(=O)N2C(C(=O)O)=C(S[C@@H]3CN[C@H](C(=O)N(C)C)C3)[C@H](C)[C@H]12 [MEROPENEM]
MIC (Pseudomonas aeruginosa [1]): 0.75 µg/mL (≈ 1.96 µM)
MIC (Pseudomonas aeruginosa [2]): 6 µg/mL (≈ 15.6 µM)
MIC (Pseudomonas aeruginosa [13]): 0.38 µg/mL (≈ 0.991 µM)
MIC (Pseudomonas aeruginosa [3]): 8 µg/mL (≈ 20.9 µM)
MIC (Pseudomonas aeruginosa [4]): 0.38 µg/mL (≈ 0.991 µM)
MIC (Pseudomonas aeruginosa [5]): 0.75 µg/mL (≈ 1.96 µM)
MIC (Pseudomonas aeruginosa [14]): 0.5 µg/mL (≈ 1.3 µM)

CC1(C)S[C@@H]2[C@H](NC(=O)C(C(=O)O)c3ccccc3)C(=O)N2[C@H]1C(=O)O (stereo not given in full) [CARBENICILLIN]
MIC (Pseudomonas aeruginosa [6]): 32 µg/mL (≈ 84.6 µM)
MIC (Pseudomonas aeruginosa [7]): 128 µg/mL (≈ 338 µM)
MIC (Pseudomonas aeruginosa [8]): > 256 µg/mL
MIC (Pseudomonas aeruginosa [9]): 128 µg/mL (≈ 338 µM)
MIC (Pseudomonas aeruginosa [10]): 128 µg/mL (≈ 338 µM)
MIC (Pseudomonas aeruginosa [11]): 128 µg/mL (≈ 338 µM)
MIC (Pseudomonas aeruginosa [12]): 128 µg/mL (≈ 338 µM)
